Experimental data: ChEMBL document CHEMBL1153032, “Benzhydrylquinazolinediones: novel cytosolic phospholipase A2alpha inhibitors with improved physicochemical properties” (Bioorg Med Chem, 2009)
≈ marks a conversion by molar mass, not a printed value.

Columns and labels:
[1] = Inhibition of cytosolic phospholipase A2alpha by GLU micelle assay
[2] = Lipophilicity, log D at pH 7.4; format: physicochemical; settings: buffer
[3] = Aqueous solubility after 18 hrs at pH 7.4; format: physicochemical
In short: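 Compound taken as 8 mg/mL DMSO stock; 13 µL added to 1.0 mL pH 7.4 buffer, mixed, left to settle 18 h at room temperature. Mixture filtered (0.2 µm), filtrate concentration read by UV plate reader. Solubility derived against a single-point standard.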

[4] = Permeability in buffer of pH 7.4 by PAMPA; format: ADME; settings: read-out: permeability
In short: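 PAMPA: 5 mg/mL DMSO stock diluted 200-fold in pH 7.4 universal buffer (25 µg/mL) and placed in donor wells. Filter membrane coated with phosphatidylcholine in dodecane (20 mg/mL); acceptor holds pH 7.4 buffer. Sandwich left 18 h at rt. Donor, acceptor and reference concentrations read by UV. Effective permeability (Pe) calculated; triplicate runs averaged. Verapamil and theophylline run as QC standards.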

MC9 [5] = test: Inhibition of LTB4 production in DNP-BSA-stimulated mouse MC9 cells at 5 uM treated 15 mins before DNP-BSA challenge measured after 4 mins; format: functional
MC9 [6] = test: Inhibition of PGF2alpha production in DNP-BSA-stimulated mouse MC9 cells at 5 uM treated 15 mins before DNP-BSA challenge measured after 4 mins; format: functional
Blood = test: Inhibition of TXB2 production in calcium ionophore A-23187-stimulated Sprague-Dawley rat whole blood after 10 mins; format: functional, tissue-based
MC9 [7] = test: Inhibition of PGF2alpha production in arachidonic acid-stimulated mouse MC9 cells at 5 uM treated 15 mins before arachidonic acid challenge measured after 4 mins; format: functional

## O=C(O)C1CC1Cn1c(=O)c2cc(Br)ccc2n(C(c2ccccc2)c2ccccc2)c1=O (stereo not given)
[1]
  IC50: 120 µM

## O=C(O)c1ccc(OC/C=C/Cn2c(=O)n(C(c3ccccc3)c3ccccc3)c(=O)c3ccc(N4CCSCC4)cc32)cc1
[2]
  logD: 3.6
[1]
  IC50: 2.4 µM

## O=C(O)c1ccc(OCCCCCCn2c(=O)n(C(c3ccccc3)c3ccccc3)c(=O)c3ccccc32)cc1
[1]
  IC50: 47 µM

## O=C(O)c1ccc(OC/C=C/Cn2c(=O)n(C(c3ccccc3)c3ccccc3)c(=O)c3ccc(Oc4ccccc4)cc32)cc1
[3]
  solubility at 18 h: 15 µg/mL (≈ 24.6 µM)
[2]
  logD: 4.8
[1]
  IC50: 1.6 µM

## O=C(O)c1ccc(OCCCn2c(=O)n(C(c3ccccc3)c3ccccc3)c(=O)c3ccccc32)cc1
[1]
  IC50: 50 µM

## CSc1ccc2c(=O)n(C(c3ccccc3)c3ccccc3)c(=O)n(C/C=C/COc3ccc(C(=O)O)cc3)c2c1
[4]
  Papp: 4.5 ×10⁻⁶ cm/s
[3]
  solubility at 18 h: 26 µg/mL (≈ 46 µM)
[2]
  logD: 3.2
[1]
  IC50: 2 µM

## O=C(O)c1ccc(OC/C=C/Cn2c(=O)n(C(c3ccccc3)c3ccccc3)c(=O)c3ccccc32)cc1
MC9 [5]
  inhibition at 5 µM: 97%
MC9 [6]
  inhibition at 5 µM: 52%
[1]
  IC50: 3 µM
Blood
  IC50: 14 µM

## O=C(O)c1ccc(OCCCCn2c(=O)n(C(c3ccccc3)c3ccccc3)c(=O)c3ccc(Cl)cc32)cc1
[1]
  IC50: 2.5 µM

## O=C(O)c1ccc(OCCn2c(=O)n(C(c3ccccc3)c3ccccc3)c(=O)c3ccc(Cl)cc32)cc1
[1]
  IC50: 10 µM

## Cc1ccc2c(=O)n(C(c3ccccc3)c3ccccc3)c(=O)n(C/C=C/COc3ccc(C(=O)O)cc3)c2c1
[4]
  Papp: 2 ×10⁻⁶ cm/s
[3]
  solubility at 18 h: 40 µg/mL (≈ 75.1 µM)
[2]
  logD: 3.2
[1]
  IC50: 2.8 µM

## O=C(O)c1cccc(OC/C=C/Cn2c(=O)n(C(c3ccccc3)c3ccccc3)c(=O)c3ccc(Cl)cc32)c1
[1]
  IC50: 100 µM

## O=C(O)c1ccc(OC/C=C\Cn2c(=O)n(C(c3ccccc3)c3ccccc3)c(=O)c3cc(Br)ccc32)cc1
[1]
  IC50: 30 µM

## Cc1c(CCOc2ccc(C(=O)O)cc2)c2cc(Cl)ccc2n1C(c1ccccc1)c1ccccc1
MC9 [7]
  inhibition at 5 µM: -8%
MC9 [5]
  inhibition at 5 µM: 96%
[2]
  logD: 6.1
MC9 [6]
  inhibition at 5 µM: 81%
[1]
  IC50: 3 µM

## O=C(O)c1ccc(Cn2c(=O)c3ccc(Cl)cc3n(C(c3ccccc3)c3ccccc3)c2=O)cc1
[1]
  IC50: 80 µM

## O=C(O)c1ccc(OC/C=C/Cn2c(=O)n(C(c3ccccc3)c3ccccc3)c(=O)c3cc(F)ccc32)cc1
[1]
  IC50: 6 µM

## O=C(O)c1ccc(Cn2c(=O)c3cc(Cl)ccc3n(C(c3ccccc3)c3ccccc3)c2=O)cc1
[1]
  IC50: 90 µM

## O=C(O)c1ccc(OC/C=C/Cn2c(=O)n(C(c3ccccc3)c3ccccc3)c(=O)c3ccc(-n4cncn4)cc32)cc1
[4]
  Papp: 1.6 ×10⁻⁶ cm/s
[3]
  solubility at 18 h: > 100 µg/mL
MC9 [7]
  inhibition at 5 µM: -28%
MC9 [5]
  inhibition at 5 µM: 100%
[2]
  logD: 1.4
MC9 [6]
  inhibition at 5 µM: 102%
[1]
  IC50: 1.1 µM
Blood
  IC50: 11 µM

## O=C(O)COc1ccc(Cn2c(=O)n(C(c3ccccc3)c3ccccc3)c(=O)c3ccccc32)cc1
[1]
  IC50: 360 µM

## O=C(O)c1ccc(OC/C=C/Cn2c(=O)n(C(c3ccccc3)c3ccccc3)c(=O)c3ccc(Cl)cc32)cc1
MC9 [7]
  inhibition at 5 µM: -45%
MC9 [5]
  inhibition at 5 µM: 98%
MC9 [6]
  inhibition at 5 µM: 99%
[1]
  IC50: 1 µM
Blood
  IC50: 11 µM

## O=C(O)c1ccc(OC/C=C\Cn2c(=O)n(C(c3ccccc3)c3ccccc3)c(=O)c3cc(Cl)ccc32)cc1
[1]
  IC50: 40 µM

## O=C(O)c1ccc(OC/C=C\Cn2c(=O)n(C(c3ccccc3)c3ccccc3)c(=O)c3cc(F)ccc32)cc1
[1]
  IC50: 40 µM

## Cc1cccc(C)c1CS(=O)(=O)NCCc1c(CCCc2ccc(C(=O)O)cc2)c2cc(Cl)ccc2n1C(c1ccccc1)c1ccccc1
[1]
  IC50: 0.014 µM

## CS(=O)(=O)c1ccc2c(=O)n(C(c3ccccc3)c3ccccc3)c(=O)n(C/C=C/COc3ccc(C(=O)O)cc3)c2c1
[4]
  Papp: 0.3 ×10⁻⁶ cm/s
[3]
  solubility at 18 h: > 100 µg/mL
[2]
  logD: 1.4
[1]
  IC50: 15 µM

## O=C(O)c1ccc(OC/C=C\Cn2c(=O)n(C(c3ccccc3)c3ccccc3)c(=O)c3ccccc32)cc1
[1]
  IC50: 44 µM

## O=C(O)CCCOc1ccc(Cn2c(=O)n(C(c3ccccc3)c3ccccc3)c(=O)c3ccccc32)cc1
[1]
  IC50: 40 µM

## O=C(O)c1ccc(OC/C=C/Cn2c(=O)n(C(c3ccccc3)c3ccccc3)c(=O)c3ccc(Sc4ccccc4)cc32)cc1
[2]
  logD: 4.8
[1]
  IC50: 2.1 µM

## O=C(O)c1ccc(OCCCCCn2c(=O)n(C(c3ccccc3)c3ccccc3)c(=O)c3ccccc32)cc1
[1]
  IC50: 30 µM

## O=C(O)c1ccc(OC/C=C/Cn2c(=O)c3cc(F)ccc3n(C(c3ccccc3)c3ccccc3)c2=O)cc1
[3]
  solubility at 18 h: 42 µg/mL (≈ 78.3 µM)
[1]
  IC50: 5.6 µM

## COC(=O)C1CCN(c2ccc3c(=O)n(C(c4ccccc4)c4ccccc4)c(=O)n(C/C=C/COc4ccc(C(=O)O)cc4)c3c2)CC1
[4]
  Papp: 1 ×10⁻⁶ cm/s
[3]
  solubility at 18 h: 30 µg/mL (≈ 45.5 µM)
[2]
  logD: 3.3
[1]
  IC50: 1.8 µM

## O=C(O)c1ccc(OC/C=C/Cn2c(=O)n(C(c3ccccc3)c3ccccc3)c(=O)c3ccc(N4CCOCC4)cc32)cc1
[4]
  Papp: 1 ×10⁻⁶ cm/s
[3]
  solubility at 18 h: 48 µg/mL (≈ 79.5 µM)
[2]
  logD: 2.5
[1]
  IC50: 2.2 µM

## O=C(O)Cc1ccc(Cn2c(=O)c3cc(Br)ccc3n(C(c3ccccc3)c3ccccc3)c2=O)cc1
[1]
  IC50: 12 µM

## O=C(O)c1ccc(OCCn2c(=O)c3ccccc3n(Cc3ccccc3)c2=O)cc1
[1]
  IC50: > 100 µM

## O=C(O)c1ccc(OC/C=C\Cn2c(=O)c3ccc(Cl)cc3n(C(c3ccccc3)c3ccccc3)c2=O)cc1
[3]
  solubility at 18 h: 51 µg/mL (≈ 92.2 µM)
[1]
  IC50: 60 µM

## Nc1ccc2c(=O)n(C(c3ccccc3)c3ccccc3)c(=O)n(C/C=C/COc3ccc(C(=O)O)cc3)c2c1
[4]
  Papp: 0.4 ×10⁻⁶ cm/s
[3]
  solubility at 18 h: > 100 µg/mL
[2]
  logD: 1.7
[1]
  IC50: 9 µM

## O=C(O)Cc1coc(-c2ccc(Cn3c(=O)n(C(c4ccccc4)c4ccccc4)c(=O)c4ccccc43)cc2)n1
[1]
  IC50: 140 µM

## O=C(O)Cc1ccc(Cn2c(=O)n(C(c3ccccc3)c3ccccc3)c(=O)c3ccccc32)cc1
[1]
  IC50: 260 µM

## O=C(O)c1ccc(OC/C=C/Cn2c(=O)n(C(c3ccccc3)c3ccccc3)c(=O)c3cc(Br)ccc32)cc1
[1]
  IC50: 9 µM

## O=C(O)c1ccc(OC/C=C/Cn2c(=O)n(C(c3ccccc3)c3ccccc3)c(=O)c3ccc(F)cc32)cc1
MC9 [7]
  inhibition at 5 µM: -27%
MC9 [5]
  inhibition at 5 µM: 99%
[2]
  logD: 2.9
MC9 [6]
  inhibition at 5 µM: 83%
[1]
  IC50: 1.4 µM
Blood
  IC50: 6 µM

## O=C(O)c1ccc(OC/C=C/Cn2c(=O)c3ccccc3n(C(c3ccccc3)c3ccccc3)c2=O)cc1
[3]
  solubility at 18 h: 51 µg/mL (≈ 98.3 µM)
MC9 [7]
  inhibition at 5 µM: -15%
MC9 [5]
  inhibition at 5 µM: 98%
MC9 [6]
  inhibition at 5 µM: 61%
[1]
  IC50: 2 µM
Blood
  IC50: 12 µM

## O=C(O)c1ccc(CCCc2c(CCNS(=O)(=O)Cc3ccc(Cl)c(Cl)c3)n(C(c3ccccc3)c3ccccc3)c3ccc(Cl)cc23)cc1 [EFIPLADIB]
[1]
  IC50: 0.04 µM

## O=C(O)c1ccc(OCCn2c(=O)c3ccccc3n(C(c3ccccc3)c3ccccc3)c2=O)cc1
[1]
  IC50: 10 µM

## O=C(O)c1ccc(OC/C=C\Cn2c(=O)n(C(c3ccccc3)c3ccccc3)c(=O)c3ccc(Cl)cc32)cc1
[1]
  IC50: 30 µM

## O=C(O)c1ccc(OCCn2c(=O)c3ccc(Cl)cc3n(C(c3ccccc3)c3ccccc3)c2=O)cc1
MC9 [7]
  inhibition at 5 µM: 0%
MC9 [5]
  inhibition at 5 µM: 93%
[2]
  logD: 3.3
MC9 [6]
  inhibition at 5 µM: 61%
[1]
  IC50: 4 µM

## O=C(O)c1ccc(OC/C=C\Cn2c(=O)c3ccccc3n(C(c3ccccc3)c3ccccc3)c2=O)cc1
[3]
  solubility at 18 h: 37 µg/mL (≈ 71.4 µM)
[1]
  IC50: 25 µM

## O=C(O)c1ccc(OC/C=C/Cn2c(=O)c3ccc(Cl)cc3n(C(c3ccccc3)c3ccccc3)c2=O)cc1
[3]
  solubility at 18 h: 28 µg/mL (≈ 50.6 µM)
[1]
  IC50: 4.5 µM

## O=C(O)c1ccc(OC/C=C/Cn2c(=O)n(C(c3ccccc3)c3ccccc3)c(=O)c3cc(Cl)ccc32)cc1
[1]
  IC50: 10 µM

## O=C(O)c1ccc(OCCCCCCCn2c(=O)n(C(c3ccccc3)c3ccccc3)c(=O)c3ccccc32)cc1
[1]
  IC50: 71 µM
